pIC50: −log10 of the molar value. Entries after “also recorded” stand apart in the source; their conditions may differ.
Key:
[1] = target: purified RyR2 (Ovis aries, UniProt A0ACI6RLQ3); assay: Single-channel recordings of purified RyR2 in planar lipid bilayers; format: biochemical, sheep
[2] = system: WT myocytes; assay: Ca2+ spark frequency; format: cell-based, mouse; conditions: 500nM
Outline: (§1)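 Isolated mouse ventricular myocytes were loaded with Fluo-4-AM (2µM) and stimulated with 100nM isoproterenol to raise spontaneous sparks. Cells were exposed to vehicle or test compound for 2hrs, then sparks were imaged by confocal microscopy and spark frequency computed. For R176Q cells, a 0.5nM–5µM dose series was fitted sigmoidally for IC50 (n=6–10 cells per group, 3 mice).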

[3] = system: R176Q myocytes; assay: Ca2+ transient amplitude induced by 1-Hz field stimulation, R176Q myocytes; format: cell-based, mouse; conditions: 500nM, vehicle 2.4 ± 0.1
[4] = system: R176Q mice; assay: ECG parameters after injection; format: in vivo, mouse
Outline: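 RyR2-R176Q/+ mice aged 2–3 months were anesthetised with 1.5% isoflurane in 95% O2. Six-lead surface ECG and intracardiac electrograms were recorded simultaneously, at baseline and with or without intraperitoneal test compound.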

[5] = system: RyR2 macromolecular complex (sheep cardiac SR); assay: 3H-Ryanodine binding to cardiac SR vesicles
Outline: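 Sheep cardiac SR vesicles (0.5mg/ml) incubated to equilibrium for 3hrs at 37°C in 20mM HEPES pH 7.4, 250mM KCl, 50µM CaCl2, 2nM 3H-ryanodine plus 13nM unlabeled ryanodine, ± test compound. Non-specific binding (200nM ryanodine, 4mM EGTA) subtracted. Quenched by rapid filtration. Ca2+-dependence run across free Ca2+ levels set with EGTA. Data as mean ± SEM.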

[6] = system: ventricular myocytes from R176Q mice; assay: Ca2+ spark frequency; format: cell-based, mouse
Outline: as §1

[7] = system: R176Q mice; assay: Inducible VT by extrastimuli pacing after epinephrine and caffeine; format: in vivo, mouse; conditions: 2.5µg/kg i.p. 15 minutes prior to pacing, vehicle 8 of 11
Outline: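 Adult (2–3-month) R176Q mice under 1.5% isoflurane in 95% O2 had surface ECG and intracardiac electrograms recorded. Epinephrine (2mg/kg) and caffeine (120mg/kg) were given i.p., then extrastimulus pacing tested VT inducibility, with or without i.p. test compound. Incidence was scored as mice with VT per group.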

[8] = system: ventricular myocytes of WT mice; assay: Ca2+ transient amplitude induced by 1-Hz field stimulation, WT myocytes; format: cell-based, mouse; conditions: 500nM, vehicle 2.6 ± 0.2
[9] = IC50, single-channel, purified RyR2 without CaM, 25µM cis-Ca2+
[10] = −Log([IC50], M), single-channel, purified RyR2 without CaM, 25µM cis-Ca2+

Row | SMILES | pIC50 [1, 9] | channel activity at concentrations above 100nM ([1]; purified RyR2 without CaM) | pIC50 [1, 10] | effect on CaSF [2] | Ca2+ transient amplitude [3] [F/Fo] | effect on ECG parameters (RR, HR, PR, QRS, QTc) [4] | concentration required for inhibition of equilibrium 3H-ryanodine binding ([5]; equilibrium binding over 3 hours) [µM] | shift of the Ca2+-dependence of 3H-ryanodine binding ([5]; therapeutic concentrations) | pIC50 ([1]; IC50, single-channel, purified RyR2 + 100nM CaM) | pIC50 ([1]; IC50, single-channel, purified RyR2 + 1μM CaM) | reduction in potency (IC50 higher) vs CaM-free purified RyR2 ([1]; cardiac SR or purified RyR2 supplemented with 100nM or 1µM CaM) [fold] | pIC50 ([1]; −Log([IC50], M), single-channel, purified RyR2 + 100nM CaM) | pIC50 ([1]; −Log([IC50], M), single-channel, purified RyR2 + 1μM CaM) | reduction of CaSF compared to vehicle ([6]; 500nM) | pIC50 ([6]; CaSF inhibition, 2hrs exposure) | incidence of inducible VT [7] | Ca2+ transient amplitude [8] [F/Fo] | effect on equilibrium 3H-ryanodine binding ([5]; equilibrium binding, sheep cardiac SR) | inhibition of channel activity ([1]; purified RyR2, all concentrations tested (10nM-100µM))
1 | CCCCNc1ccc(C(=O)O)c(OC)c1 [Compound 2, 4-(butylamino)-2-methoxybenzoic acid] | 8.02 | completely inhibited | 8.02 |  |  |  |  |  |  |  |  |  |  |  |  |  |  |  | 
2 | CCCCNc1ccc(C(=O)OCCN(CC)CC)c(OC)c1 [EL20, 2-(diethylamino)ethyl 4-(butylamino)-2-methoxybenzoate] | 8.09 | completely inhibited | 8.09 | did not significantly alter | 2.8 ± 0.3 | did not alter any ECG parameters; also recorded: not affected | > 10 | did not shift | 5.73 | 5.45 | 200 to 1000 | 5.73 | 5.45 | ~ 70% | 7.45 | 1 of 7 and significantly reduced | 2.7 ± 0.2 |  | 
3 | CCN(CC)CCO [Compound 3, 2-(diethylamino)-ethanol, reference compound] |  |  |  |  |  |  |  |  |  |  |  |  |  |  |  |  |  | no effect | did not inhibit

Source: publication PMC5879004 (Heart rhythm, 2017)
